PMC12486158 (Analytical biochemistry, 2025)

Experiments:
Type in all cases: biochemical
Homo sapiens SAMHD1 [1] = molecular target: T1, Homo sapiens SAMHD1 (Homo sapiens, UniProt Q9Y3Z3); assay: Tight-binding inhibition of SAMHD1; settings: read-out: Ki (Morrison equation, tight-binding); 100 nM SAMHD1, 500 μM dTTP (5×KM), eq. 4 & 5
Homo sapiens SAMHD1 [2] = molecular target: T1, Homo sapiens SAMHD1; assay: Lineweaver-Burk plot and mechanism of inhibition of SAMHD1
Procedure, shortened: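 Same GTP/dATP pre-activation and coupled MESG/PNP/Ppx1/PPase system. Final: 100 nM SAMHD1, 10 μM GTP, 500 nM dATP, 5 mM MgCl2. Reactions started with inhibitor (up to 4 μM) premixed into dTTP stocks of 0.625–10 mM. A360 followed for 20 min. Initial rates shown as a double-reciprocal plot and globally fitted to a competitive-inhibition equation for Kis. Mean ± SD of three independent experiments.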

Homo sapiens SAMHD1 [3] = molecular target: T1, Homo sapiens SAMHD1; assay: Steady-state kinetics of activated SAMHD1 with dTTP; settings: read-out: KM of dTTP; 100 nM SAMHD1 activated with GTP and dATP, dTTP 8.4-500 μM
Procedure, shortened: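 Recombinant SAMHD1 (HisTrap, then size-exclusion purified) pre-activated stepwise with GTP then dATP, diluted, and mixed with MESG/PNP/Ppx1/PPase coupling cocktail. Final: 100 nM enzyme, 10 μM GTP, 500 nM dATP, 500 μM MESG, […], 10 nM Ppx1 and PPase. Buffer: HEPES pH 8.0, NaCl, MgCl2, TCEP, glycerol. dTTP 8.4–500 μM. A360 over 20 min. Rates corrected for 3 Pi/dTTP. Michaelis-Menten fit. Three independent experiments.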

T1 sequence (Q9Y3Z3 114-626): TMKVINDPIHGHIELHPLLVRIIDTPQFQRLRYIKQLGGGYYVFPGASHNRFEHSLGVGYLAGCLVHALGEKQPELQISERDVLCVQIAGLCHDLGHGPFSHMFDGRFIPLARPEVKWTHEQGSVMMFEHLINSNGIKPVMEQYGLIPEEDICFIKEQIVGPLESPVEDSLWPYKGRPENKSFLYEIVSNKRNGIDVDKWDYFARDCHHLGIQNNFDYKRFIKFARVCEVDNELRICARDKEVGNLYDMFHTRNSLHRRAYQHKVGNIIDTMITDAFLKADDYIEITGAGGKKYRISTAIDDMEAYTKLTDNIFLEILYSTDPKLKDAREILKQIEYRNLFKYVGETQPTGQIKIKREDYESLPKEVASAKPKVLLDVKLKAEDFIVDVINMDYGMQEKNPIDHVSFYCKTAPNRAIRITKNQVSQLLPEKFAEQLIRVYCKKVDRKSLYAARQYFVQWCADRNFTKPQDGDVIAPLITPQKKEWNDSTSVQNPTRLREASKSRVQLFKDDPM

Row | SMILES | Ki (Homo sapiens SAMHD1 [1]) [µM] | Mode of inhibition (Homo sapiens SAMHD1 [2]; double-reciprocal Lineweaver-Burk plot, varied dTTP) | Kis (global inhibition constant, competitive fit) (Homo sapiens SAMHD1 [2]; varied dTTP and dGPNPP (up to 4 μM), global fit) [nM] | Km (Homo sapiens SAMHD1 [3]) [µM]
1 | Nc1nc2c(ncn2[C@H]2C[C@H](O)[C@@H](COP(=O)(O)NP(=O)(O)OP(=O)(O)O)O2)c(=O)[nH]1 [dGPNPP, 2'-Deoxyguanosine-5'-[(α,β)-imido]triphosphate] | 0.025 ± 0.007 | competitive inhibition | 53 ± 7.0 | 
2 | Nc1ccn([C@H]2C[C@H](O)[C@@H](COP(=O)(O)NP(=O)(O)OP(=O)(O)O)O2)c(=O)n1 [dCPNPP, 2'-Deoxycytidine-5'-[(α,β)-imido]triphosphate] | 0.067 ± 0.008 |  |  | 
3 | Cc1cn([C@H]2C[C@H](O)[C@@H](COP(=O)(O)OP(=O)(O)OP(=O)(O)O)O2)c(=O)[nH]c1=O [dTTP, 2’-Deoxythymidine-5’-triphosphate] |  |  |  | 102 ± 9.4
